In ChEMBL document CHEMBL3124864, “Development of antimycobacterial tetrahydrothieno[2,3-c]pyridine-3-carboxamides and hexahydrocycloocta[b]thiophene-3-carboxamides: Molecular modification from known antimycobacterial lead” (Eur J Med Chem, 2014):
In brackets after ≈: the same amount, converted by molar mass.

Key:
[1] = system: Mycobacterium tuberculosis; test: Antitubercular activity against Mycobacterium tuberculosis H37Rv ATCC 27294 after 28 days by two-fold serial dilution method; format: functional; settings: H37Rv ATCC 27294, 672 h
Outline: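 Agar dilution on Middlebrook 7H11 with OADC, compound incorporated as two-fold serial dilutions. Inoculum from fresh 7H11/OADC slants, adjusted to 1 mg/mL wet weight in 0.05% Tween 80 saline and diluted 10^-2 to about 10⁷ cfu/mL, then spotted onto the drug-containing agar. Growth read after 28 days. MIC taken as the lowest concentration giving complete inhibition.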

[2] = system: Mycobacterium tuberculosis; test: Antitubercular activity against Mycobacterium tuberculosis H37Rv ATCC 27294 after 28 days by two-fold serial dilution method in presence of efflux pump inhibitor verapamil; format: functional; settings: H37Rv ATCC 27294, 672 h
[3] = Cytotoxicity against mouse RAW264.7 cells assessed as growth inhibition at 50 uM after 72 hrs by MTT assay; format: cell-based; settings: read-out: GI
Outline: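 RAW 264.7 cells were exposed to compound for 72 h. Viability was read as cellular conversion of MTT to formazan using a non-radioactive cell proliferation kit. Results were expressed as percentage growth inhibition.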

[4] = Selectivity index of cytotoxicity against mouse RAW264.7 cells to antitubercular activity against Mycobacterium tuberculosis H37Rv ATCC 27294; format: toxicity, cell-based; settings: read-out: Selectivity Index

Compound	MIC [1]	MIC [2]	inhibition at 72 h, 50 µM [3]	selectivity ratio [4]
CC(=O)N1CCc2c(sc(NC(=O)C3CCCCC3)c2C(N)=O)C1	71.4 µM (≈ 25 µg/mL)			
CN1CCc2c(sc(NC(=O)C3CCCCC3)c2C(N)=O)C1	7.76 µM (≈ 2.49 µg/mL)	2.58 µM	18.3%	
CC(=O)N1CCc2c(sc(NC(=O)c3cccs3)c2C(N)=O)C1	9.15 µM (≈ 3.2 µg/mL)	4.57 µM		13
CC(=O)Nc1sc2c(c1C(N)=O)CCCCCC2	18.7 µM (≈ 4.99 µg/mL)	9.36 µM	24.6%	
NC(=O)c1c(NC(=O)c2ccccc2)sc2c1CCCCCC2	15.2 µM (≈ 4.99 µg/mL)	5.06 µM	26.6%	
COc1ccccc1C(=O)Nc1sc2c(c1C(N)=O)CCCCCC2	13.9 µM (≈ 4.99 µg/mL)	6.96 µM	24.8%	
NC(=O)c1c(NC(=O)c2cccc([N+](=O)[O-])c2)sc2c1CCCCCC2	16.7 µM (≈ 6.24 µg/mL)	16.7 µM	36.1%	
Cc1ccc(C(=O)Nc2sc3c(c2C(N)=O)CCCCCC3)cc1	4.54 µM (≈ 1.55 µg/mL)	2.27 µM	20.5%	
NC(=O)c1c(NC(=O)c2ccc(Oc3ccccc3)cc2)sc2c1CCCCCC2	3.7 µM (≈ 1.56 µg/mL)	1.23 µM	22.2%	> 10
NC(=O)c1c(NC(=O)c2cccc3ccccc23)sc2c1CCCCCC2	13.2 µM (≈ 4.99 µg/mL)	3.29 µM	28.3%	
NC(=O)c1c(NC(=O)C2CC2)sc2c1CCCCCC2	17.1 µM (≈ 4.99 µg/mL)	8.53 µM	16.9%	
NC(=O)c1c(NC(=O)C2CCCC2)sc2c1CCCCCC2	9.73 µM (≈ 3.12 µg/mL)	9.73 µM	18.3%	
NC(=O)c1c(NC(=O)C2CCCCC2)sc2c1CCCCCC2	9.33 µM (≈ 3.12 µg/mL)	3.11 µM	16.6%	
CC(=O)N1CCc2c(sc(NC(=O)c3ccccc3)c2C(N)=O)C1	72.7 µM (≈ 24.9 µg/mL)			
COc1ccccc1C(=O)Nc1sc2c(c1C(N)=O)CCN(C(C)=O)C2	66.8 µM (≈ 25 µg/mL)			
CC(=O)N1CCc2c(sc(NC(=O)c3cccc([N+](=O)[O-])c3)c2C(N)=O)C1	64.3 µM (≈ 25 µg/mL)			
CC(=O)N1CCc2c(sc(NC(=O)c3ccc(C)cc3)c2C(N)=O)C1	69.8 µM (≈ 24.9 µg/mL)			

Compound	MIC [1]	MIC [2]	inhibition at 72 h, 50 µM [3]	selectivity ratio [4]
CC(=O)N1CCc2c(sc(NC(=O)c3ccc(Oc4ccccc4)cc3)c2C(N)=O)C1	57.3 µM (≈ 25 µg/mL)			
CC(=O)N1CCc2c(sc(NC(=O)c3cccc4ccccc34)c2C(N)=O)C1	63.5 µM (≈ 25 µg/mL)			
CC(=O)N1CCc2c(sc(NC(=O)C3CC3)c2C(N)=O)C1	81.2 µM (≈ 24.9 µg/mL)			
CC(=O)N1CCc2c(sc(NC(=O)C3CCCC3)c2C(N)=O)C1	74.4 µM (≈ 25 µg/mL)			
CC(=O)Nc1sc2c(c1C(N)=O)CCN(C)C2	39.4 µM (≈ 9.99 µg/mL)			
CN1CCc2c(sc(NC(=O)c3ccccc3)c2C(N)=O)C1	37.9 µM (≈ 11.9 µg/mL)			
COc1ccccc1C(=O)Nc1sc2c(c1C(N)=O)CCN(C)C2	36.1 µM (≈ 12.5 µg/mL)			
CN1CCc2c(sc(NC(=O)c3cccc([N+](=O)[O-])c3)c2C(N)=O)C1	34.6 µM (≈ 12.5 µg/mL)			
Cc1ccc(C(=O)Nc2sc3c(c2C(N)=O)CCN(C)C3)cc1	37.9 µM (≈ 12.5 µg/mL)			
CN1CCc2c(sc(NC(=O)c3ccc(Oc4ccccc4)cc3)c2C(N)=O)C1	30.6 µM (≈ 12.5 µg/mL)			
CN1CCc2c(sc(NC(=O)c3cccc4ccccc34)c2C(N)=O)C1	17.1 µM (≈ 6.24 µg/mL)	8.53 µM	28.4%	
CN1CCc2c(sc(NC(=O)C3CC3)c2C(N)=O)C1	5.57 µM (≈ 1.56 µg/mL)	2.78 µM	22.2%	
CN1CCc2c(sc(NC(=O)C3CCCC3)c2C(N)=O)C1	5.06 µM (≈ 1.56 µg/mL)	5.06 µM	18.2%	
CC(=O)Nc1sc2c(c1C(N)=O)CCN(C(C)=O)C2	88.6 µM (≈ 24.9 µg/mL)			
O=C(O)c1cn(C2CC2)c2cc(N3CCNCC3)c(F)cc2c1=O [CIPROFLOXACIN]	9.41 µM (≈ 3.12 µg/mL)	9.41 µM		
CC[C@@H](CO)NCCN[C@@H](CC)CO [ETHAMBUTOL]	7.64 µM (≈ 1.56 µg/mL)	3.82 µM		
NNC(=O)c1ccncc1 [ISONIAZID]	0.72 µM (≈ 0.0987 µg/mL)	0.72 µM		
